According to PMC9359741 (Clinical Cancer Research, 2022):

What was measured:
[1] = tested on: HNSCC, relapsed/refractory glioblastoma; details: plus spartalizumab; cited from earlier work
[2] = tested on: advanced/metastatic PDA or colorectal cancer; details: plus durvalumab; cited from earlier work
[3] = tested on: patients with selected advanced solid tumors; format: in vivo, human; details: Phase 1b
Outline: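 Adults (≥18 y) with histologically or cytologically confirmed selected advanced solid tumours. Oral test compound started at 200 mg QD, with planned escalation to 400 mg QD, plus anti-PD-1 antibody 2 mg/kg IV every 3 weeks. DLT incidence defined the MTD (DLT criteria in supplement). AEs and lab abnormalities were graded by CTCAE v4.03 in all patients given ≥1 dose and summarized descriptively.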

[4] = tested on: patients with PDA, PD-1/PD-L1 IR advanced solid tumors or prOVCA; assay: Phase 2, ARRY-382 300 mg QD plus pembrolizumab 200 mg IV Q3W: adverse events; format: in vivo, human; details: all patients
Outline: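 Open-label study at 12 US centres with three cohorts: pancreatic ductal adenocarcinoma after ≥1 prior systemic line; tumours progressing on anti-PD-1/PD-L1; ovarian, peritoneal or fallopian cancer progressing ≤6 months after ≥4 platinum cycles. Oral test compound 300 mg QD plus anti-PD-1 antibody 200 mg IV every 3 weeks. AEs, SAEs and labs graded by CTCAE v4.03 in all dosed patients; descriptive summary.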

pancreatic cancer = details: plus nivolumab; pancreatic cancer (N = 31); MSI-Stable; cited from earlier work

Compound: CNC(=O)c1cc(Oc2ccc3nc(N[C@@H]4CCCC[C@H]4O)sc3c2)ccn1 [BLZ945]
- Patients with a PR [1]: 2 patients

Compound: FC(F)(F)c1ccc(CNc2ccc(Cc3c[nH]c4ncc(Cl)cc34)cn2)cn1 [pexidartinib]
- Patients with stable disease [2]: 4 patients

Compound: pembrolizumab: humanized monoclonal antibody that blocks the interaction between PD-1 and its ligands PD-L1 and PD-L2 [reference compound]
- Pembrolizumab-related AEs: All AEs ([3]; Total, N = 19): 12 (63.2%) n (%)
- Pembrolizumab-related increased AST ([3]; all patients): 36.8%
- Pembrolizumab-related increased lipase ([3]; all patients): 26.3%
- AEs considered to be related to pembrolizumab [4]: 36 (63.2%) n (%)

Compound: cabiralizumab: a CSF-1R–targeting antibody
- Patients with a PR (pancreatic cancer): 3 patients
